≈ marks a conversion by molar mass, not a printed value. Calls of active or inactive are those of the source. No cut-off for these calls is given here.
Columns and labels:
[1] = system: Staphylococcus aureus; assay: Antibacterial activity against Staphylococcus aureus RN4220 by microbroth dilution method; format: functional
In short: (§1)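 Broth microdilution MIC; reported value is mean of at least two runs, within two-fold experimental uncertainty.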

[2] = system: Staphylococcus aureus; assay: Antibacterial activity against Staphylococcus aureus RN4220 over-expressing FabI by microbroth dilution method; format: functional; in short: as §1
[3] = Inhibition of Acinetobacter baumannii 2208 ATCC 19606 FabI using crotonyl-CoA as substrate in presence of NADPH/NADH after 10 mins by fluorescence assay; set-up: species or system Acinetobacter baumannii ATCC 19606 = CIP 70.34 = JCM 6841
In short: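 AbFabI, 200 nM, in 50 mM MES/100 mM NaCl with 200 μM NADH, 0.1 mg/mL BSA and 0.01% triton. Reaction started with 300 μM crotonyl-CoA. NADH fluorescence read at 340/460 nm. Compounds tested at 0.4 nM–200 μM. Initial 10-min slopes were compared with a DMSO no-compound control. At least two independent experiments, each in duplicate; two-fold uncertainty.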

[4] = system: Staphylococcus aureus; assay: Antibacterial activity against methicillin-resistant Staphylococcus aureus subsp. aureus Rosenbach ATCC 43300 by microbroth dilution method; format: functional; in short: as §1
[5] = system: Escherichia coli; assay: Antibacterial activity against Escherichia coli BW25113 harboring TolC deletion mutant by microbroth dilution method; format: functional; in short: as §1
[6] = system: Acinetobacter baumannii; assay: Antibacterial activity against Acinetobacter baumannii 2208 ATCC 19606 by microbroth dilution method; format: functional; conditions: ATCC 19606 = CIP 70.34 = JCM 6841 2208
In short: (§2)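 Microbroth dilution MIC; each value is the mean of at least two runs, within two-fold experimental uncertainty.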

[7] = system: Escherichia coli; assay: Antibacterial activity against Escherichia coli BW25113 mutant by microbroth dilution method; format: functional; in short: as §1
[8] = molecular target: T1, Enoyl-[acyl-carrier-protein] reductase [NADPH] FabI (Staphylococcus aureus) (UniProt Q6GI75); assay: Binding affinity to Staphylococcus aureus subsp. aureus Rosenbach ATCC 43300 FabI by SPR assay
T1 sequence (whole entry): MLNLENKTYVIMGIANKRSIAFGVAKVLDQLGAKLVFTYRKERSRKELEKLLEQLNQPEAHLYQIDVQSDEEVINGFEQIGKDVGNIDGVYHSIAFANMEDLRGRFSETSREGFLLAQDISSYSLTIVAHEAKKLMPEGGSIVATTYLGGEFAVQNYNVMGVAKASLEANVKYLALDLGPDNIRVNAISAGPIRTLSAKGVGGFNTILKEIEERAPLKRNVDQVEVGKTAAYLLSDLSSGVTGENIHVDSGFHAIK

[9] = system: Acinetobacter baumannii ATCC 19606 = CIP 70.34 = JCM 6841; assay: Binding affinity to Acinetobacter baumannii 2208 ATCC 19606 FabI by SPR assay
[10] = system: Acinetobacter baumannii; assay: Synergistic antibacterial activity against Acinetobacter baumannii 2208 ATCC 19606 assessed as colistin MIC by checkerboard method; format: functional; conditions: ATCC 19606 = CIP 70.34 = JCM 6841 2208
[11] = molecular target: T2, Enoyl-[acyl-carrier-protein] reductase [NADPH] FabI (Staphylococcus aureus, UniProt Q6GI75); assay: Competitive inhibition of Staphylococcus aureus subsp. aureus Rosenbach ATCC 43300 FabI using crotonyl-CoA as substrate in presence of NADPH/NADH after 10 mins by fluorescence assay
T2 sequence (Q6GI75 whole entry): T1 sequence (whole entry)

[12] = Competitive inhibition of Acinetobacter baumannii 2208 ATCC 19606 FabI using crotonyl-CoA as substrate in presence of NADPH/NADH after 10 mins by fluorescence assay; set-up: species or system Acinetobacter baumannii ATCC 19606 = CIP 70.34 = JCM 6841
[13] = molecular target: T2, Enoyl-[acyl-carrier-protein] reductase [NADPH] FabI; assay: Inhibition of Staphylococcus aureus subsp. aureus Rosenbach ATCC 43300 FabI using crotonyl-CoA as substrate in presence of NADPH/NADH after 10 mins by fluorescence assay
In short: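 SaFabI enzyme, 300 nM, in 50 mM MES/100 mM NaCl with 200 μM NADPH, 0.1 mg/mL BSA, 0.01% triton; started with 400 μM crotonyl-CoA. NADPH fluorescence at 340/460 nm. Compounds 0.4 nM–200 μM. Slopes over first 10 min compared with DMSO control for % inhibition. At least two independent experiments, each in duplicate. Two-fold experimental uncertainty.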

[14] = system: Staphylococcus aureus; assay: Antibacterial activity against Staphylococcus aureus Newman by microbroth dilution method; format: functional; in short: as §2
[15] = system: Acinetobacter baumannii; assay: Synergistic antibacterial activity against Acinetobacter baumannii 2208 ATCC 19606 in presence of colistin by checkerboard method; format: functional; conditions: ATCC 19606 = CIP 70.34 = JCM 6841 2208
[16] = system: Acinetobacter baumannii; assay: Synergistic antibacterial activity against Acinetobacter baumannii 2208 ATCC 19606 assessed as fractional inhibitory concentration in presence of colistin by checkerboard method; format: functional, ATCC 19606 = CIP 70.34 = JCM 6841 2208

Row | SMILES | Activity [1] | Activity [2] | IC50 [3] [µM] | MIC [4] [µg/mL] | MIC [2] [µg/mL] | MIC [5] [µg/mL] | MIC [6] [µg/mL] | MIC [7] [µg/mL] | Activity [8] | Activity [9] | MIC [10] [µg/mL] | Ki [11] [nM] | Ki [12] [µM] | IC50 [13] [µM] | MIC [14] | MIC [15] [µg/mL] | FIC [16] | MIC [1] [µg/mL]
1 | CC[C@H]1OC(=O)[C@H](C)[C@@H](O[C@H]2C[C@@](C)(OC)[C@@H](O)[C@H](C)O2)[C@H](C)[C@@H](O[C@@H]2O[C@H](C)C[C@H](N(C)C)[C@H]2O)[C@](C)(O)C[C@@H](C)C(=O)[C@H](C)[C@@H](O)[C@]1(C)O | Active | Active | – | – | – | – | – | – | – | – | – | – | – | – | – | – | – | –
2 | CN(C)[C@@H]1C(O)=C(C(N)=O)C(=O)[C@@]2(O)C(O)=C3C(=O)c4c(O)cccc4[C@@](C)(O)[C@H]3C[C@@H]12 | Active | Active | – | – | – | – | – | – | – | – | – | – | – | – | – | – | – | –
3 | CN[C@@H]1[C@H](O[C@H]2[C@H](O[C@H]3[C@H](O)[C@@H](O)[C@H](N=C(N)N)[C@@H](O)[C@@H]3N=C(N)N)O[C@@H](C)[C@]2(O)C=O)O[C@@H](CO)[C@H](O)[C@H]1O | Active | Active | – | – | – | – | – | – | – | – | – | – | – | – | – | – | – | –
4 | O=C(N[C@H](CO)[C@H](O)c1ccc([N+](=O)[O-])cc1)C(Cl)Cl | Active | Active | – | – | – | – | – | – | – | – | – | – | – | – | – | – | – | –
5 | CC(=O)Nc1ccc(/C=C/C(=O)N2CCC(c3ccc4c(c3)OCO4)C2)cn1 (racemic) | – | – | 8.5 | > 200 | > 200 | > 200 | > 200 | > 200 | Active | Active | 1.56 | 400 | 4.3 | – | – | – | – | –
6 | CC(C)S(=O)(=O)c1ccc(CC(=O)N2CCC(c3ccc4c(c3)OCO4)C2)cc1 (racemic) | – | – | > 100 | > 200 | > 200 | – | > 200 | > 200 | Active | Active | – | > 37100 | > 50 | > 100 | – | – | – | –
7 | O=C(Cc1ccccc1Cl)N1CCC(c2nccs2)C1 (racemic) | – | – | 14 | 100 (≈ 326 µM) | > 200 | > 100 | > 200 | > 100 | Active | Active | 0.39 | 2200 | 7 | – | 163 µM | 50 | 0.75 | –
8 | O=C(Cc1c(F)cccc1F)N1CCC(c2ccc3c(c2)OCO3)C1 (racemic) | – | – | 54 | > 200 | > 200 | – | > 200 | > 200 | Active | Active | – | 900 | 27 | – | – | – | – | –
9 | CC(=O)Nc1ccc(CC(=O)N2CCC(c3nccs3)C2)cc1 (racemic) | – | – | > 100 | > 200 | > 200 | – | > 200 | > 200 | Active | Active | – | > 37100 | > 50 | > 100 | – | – | – | –
10 | CC(=O)Nc1ccc(/C=C/C(=O)N2CCC(c3nccs3)C2)cn1 (racemic) | – | – | 20 | > 200 | – | > 200 | > 200 | > 200 | Active | Active | 0.39 | 1700 | 10 | – | > 200 µg/mL | 100 | 1 | > 200
11 | COc1ccc(C2CCN(C(=O)Cc3ccccc3Cl)C2)cc1 (racemic) | – | – | > 200 | > 200 | – | > 200 | > 200 | – | Active | Active | – | 4600 | > 100 | – | – | – | – | > 200
12 | CC(=O)Nc1ccc(/C=C/C(=O)N2CCC(c3ccccc3)C2)cn1 (racemic) | – | – | 0.47 | > 200 | > 200 | 12.5 (≈ 37.3 µM) | > 200 | – | Active | Active | 3.1 | 400 | 0.2 | – | > 200 µg/mL | – | – | > 200
13 | COc1ccccc1C1CCN(C(=O)Cc2ccccc2F)C1 (racemic) | – | – | 2.1 | 100 (≈ 319 µM) | 100 (≈ 319 µM) | – | > 200 | > 200 | Active | Active | – | 1700 | 1.1 | – | 160 µM | – | – | 50 (≈ 160 µM)
14 | COc1ccccc1C1CCN(C(=O)Cc2cccc(F)c2F)C1 (racemic) | – | – | 7.4 | 100 (≈ 302 µM) | > 200 | – | > 200 | > 200 | Active | Active | – | 1100 | 3.7 | – | 100 µg/mL | – | – | 100 (≈ 302 µM)
15 | COc1ccccc1C1CCN(C(=O)Cc2ccc(NC(C)=O)cc2)C1 (racemic) | – | – | > 100 | > 200 | > 200 | – | > 200 | > 200 | Active | Active | – | > 37100 | > 50 | > 100 | – | – | – | –
16 | COc1ccccc1C1CCN(C(=O)/C=C/c2ccc(NC(C)=O)cc2)C1 (racemic) | – | – | > 100 | > 200 | > 200 | – | > 200 | > 200 | Active | Active | – | > 37100 | > 50 | > 100 | – | – | – | –
17 | O=C(Cc1ccccc1F)N1CCC(c2ccc3c(c2)OCO3)C1 (racemic) | – | – | 32 | > 200 | > 200 | – | > 200 | > 200 | Active | Active | – | 1000 | 16 | – | – | – | – | –
18 | COc1ccc(C2CCN(C(=O)/C=C/c3ccc(NC(C)=O)nc3)C2)cc1 (racemic) | – | – | > 200 | – | > 200 | – | > 200 | > 200 | Active | Active | – | 1300 | > 100 | 3.6 | – | – | – | –
19 | COc1ccc(C2CCN(C(=O)Cc3ccc(NC(C)=O)cc3)C2)cc1 (racemic) | – | – | > 100 | > 200 | > 200 | – | > 200 | > 200 | Active | Active | – | > 37100 | > 50 | > 100 | – | – | – | –
20 | CC(=O)Nc1ccc(/C=C/C(=O)N2CCC(c3ccccn3)C2)cn1 (racemic) | – | – | 7.1 | > 200 | – | > 200 | > 200 | > 200 | Active | Active | 0.39 | 10500 | 3.6 | – | > 200 µg/mL | 100 | 1 | > 200
21 | O=C(Cc1cccc(F)c1F)N1CCC(c2ccc3c(c2)OCO3)C1 (racemic) | – | – | 13.7 | > 200 | – | – | > 200 | > 200 | Active | Active | – | 2000 | 6.9 | – | – | – | – | > 200
22 | CC(=O)Nc1ccc(CC(=O)N2CCC(c3ccc4c(c3)OCO4)C2)cc1 (racemic) | – | – | > 100 | > 200 | > 200 | – | > 200 | > 200 | Active | Active | – | > 37100 | > 50 | > 100 | – | – | – | –
